Substitutions are numbered along the chain they refer to. Like-named read-outs stand apart in the source and are kept apart here.

For experiment [1], the system named is HCN2 channel. The settings on record: cited from earlier work.
Experiment [2] concerns HCN2 C-terminus. Conditions: 10 and 25 µM HCN2 C-terminus, very high ligand levels; ref Ng et al., 2016; cited from earlier work.
In experiment [3] the target is T1, R591A HCN2 C-terminus (Mus musculus, UniProt O88703, R591A).
T1 sequence (O88703 443-645 R591A): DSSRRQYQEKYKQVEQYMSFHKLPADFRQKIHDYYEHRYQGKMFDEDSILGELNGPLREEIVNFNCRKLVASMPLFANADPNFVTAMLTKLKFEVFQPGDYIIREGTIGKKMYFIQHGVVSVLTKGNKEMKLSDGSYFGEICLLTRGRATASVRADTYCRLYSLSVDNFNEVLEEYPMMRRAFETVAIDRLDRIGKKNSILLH
Kind of experiment: ITC binding to R591A HCN2 C-terminus. In short, it runs like this: (§1)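 HCN2 C-linker/CNBD point mutant (residues 443–645) expressed from an HMT-tagged pET28 vector in Rosetta DE3 pLacI cells, induced 4 h. […] Integrated heats fitted to a one- or two-site independent binding model; ≥3 replicates.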

The target in experiment [4] is T2, wild-type HCN2 C-terminus (Mus musculus, UniProt O88703).
T2 sequence (O88703 443-645): T1 sequence (O88703 443-645 R591A) with A149R
In words: ITC binding to wild-type HCN2 C-terminus. Conditions: for n: Wild type, mean ± SEM.

The target in experiment [5] is T3, I630A HCN2 C-terminus (Mus musculus, UniProt O88703, I630A).
T3 sequence (O88703 443-645 I630A): T1 sequence (O88703 443-645 R591A) with A149R, I188A
In words: ITC binding to I630A HCN2 C-terminus. The settings on record: for Kd: two-site model, mean ± SEM. In short, it runs like this: as §1

Experiment [6] addresses T4, K638A HCN2 C-terminus (Mus musculus, UniProt O88703, K638A).
T4 sequence (O88703 443-645 K638A): T1 sequence (O88703 443-645 R591A) with A149R, K196A
Kind of experiment: ITC binding to K638A HCN2 C-terminus. In short, it runs like this:
as §1

The target of experiment [7] is T5, D631A HCN2 C-terminus (Mus musculus, UniProt O88703, D631A).
T5 sequence (O88703 443-645 D631A): T1 sequence (O88703 443-645 R591A) with A149R, D189A
Kind of experiment: ITC binding to D631A HCN2 C-terminus. The settings on record: for Kd: two-site model, mean ± SEM.

The target of experiment [8] is T6, T592A HCN2 C-terminus (Mus musculus, UniProt O88703, T592A).
T6 sequence (O88703 443-645 T592A): T1 sequence (O88703 443-645 R591A) with A149R, T150A
In words: ITC binding to T592A HCN2 C-terminus. In short, it runs like this: as §1

Experiment [9] deals with T7, D634A HCN2 C-terminus (Mus musculus, UniProt O88703, D634A).
T7 sequence (O88703 443-645 D634A): T1 sequence (O88703 443-645 R591A) with A149R, D192A
Kind of experiment: ITC binding to D634A HCN2 C-terminus. Conditions: for Kd: two-site model, mean ± SEM. The method, boiled down:
as §1

Experiment [10] addresses T8, I636A HCN2 C-terminus (Mus musculus, UniProt O88703, I636A).
T8 sequence (O88703 443-645 I636A): T1 sequence (O88703 443-645 R591A) with A149R, I194A
In words: ITC binding to I636A HCN2 C-terminus.

Experiment [11] deals with T9, I636D HCN2 C-terminus (Mus musculus, UniProt O88703, I636D).
T9 sequence (O88703 443-645 I636D): T1 sequence (O88703 443-645 R591A) with A149R, I194D
In words: ITC binding to I636D HCN2 C-terminus.

The target in experiment [12] is T10, R632A-HMT HCN2 C-linker/CNBD (Mus musculus, UniProt O88703, R632A).
T10 sequence (O88703 443-645 R632A): T1 sequence (O88703 443-645 R591A) with A149R, R190A
Kind of experiment: ITC binding to R632A-HMT protein. Conditions: two trials.

Experiment [13] addresses T11, L633A HCN2 C-terminus (Mus musculus, UniProt O88703, L633A).
T11 sequence (O88703 443-645 L633A): T1 sequence (O88703 443-645 R591A) with A149R, L191A
In words: ITC binding to L633A HCN2 C-terminus. In short, it runs like this:
as §1

In experiment [14] the target is T12, R635A HCN2 C-terminus (Mus musculus, UniProt O88703, R635A).
T12 sequence (O88703 443-645 R635A): T1 sequence (O88703 443-645 R591A) with A149R, R193A
In words: ITC binding to R635A HCN2 C-terminus. Conditions: stoichiometry, single-site model, four trials, three from Ng et al., 2016.

The target of experiment [15] is T2, wild-type HCN2 C-terminus. The settings on record: previously found; ref Ng et al., 2016; cited from earlier work.
Where [16] appears, read: stoichiometry of high-affinity event.
Where [17] appears, read: stoichiometry of low-affinity event.
Where [18] appears, read: slope of ΔH at 10°C and 25°C, data of Chow et al., 2012.
[19] abbreviates: single-site independent binding model, mean ± SEM, c value <1.
Setting [20] is: stoichiometry, single-site model.
The mark [21] stands for this setting: single-site independent binding model, mean ± SEM.
[22] abbreviates: high-affinity event, two-site model, mean ± SEM.
Setting [23] is: low-affinity event, two-site model, mean ± SEM.
Where [24] appears, read: read-out: Kd Site 1, model input from ITC.
Where [25] appears, read: read-out: Kd Site 2, model input from ITC.
[26] abbreviates: read-out: Kd Site 3, model input from ITC.
The mark [27] stands for this setting: read-out: Kd Site 4, model input from ITC.

Take `Nc1ccn([C@@H]2O[C@@H]3COP(=O)(O)O[C@H]3[C@H]2O)c(=O)n1` [cCMP]: the agonist type result in [1] is “partial agonist”. In addition, the promotion of tetramerization entry in [2] was “not able to promote tetramerization”.
Regarding `O=c1[nH]cnc2c1ncn2[C@@H]1O[C@@H]2COP(=O)(O)O[C@H]2[C@H]1O` [cIMP], the agonist type entry in experiment [1] is on record as “partial agonist”. In experiment [2], the promotion of tetramerization result is “not able to promote tetramerization”.
By Hill coefficient is commonly meant the slope factor of the fitted curve. The EC50 is the midpoint of the concentration-response curve. As for cAMP, the n in experiment [3] (setting [16]) is 0.35 ± 0.02; in experiment [3] (setting [17]), 0.70 ± 0.09; in [4] (setting [16]), 0.33 ± 0.02; in [4] (setting [17]), 0.66 ± 0.09; in [5] (setting [16]), 0.28± 0.03; in experiment [5] (setting [17]), 0.69 ± 0.07. Also, the n in experiment [6] (setting [16]) came out at 0.38 ± 0.04; in experiment [6] (setting [17]), 0.50 ± 0.03; in experiment [7] (setting [16]), 0.21 ± 0.02; in [7] (setting [17]), 0.56 ± 0.04; in experiment [8] (setting [16]), 0.23 ± 0.01; in experiment [8] (setting [17]), 0.56 ± 0.06. Moreover, the n in experiment [9] (setting [16]) is recorded as 0.26 ± 0.03; in [9] (setting [17]), 0.81 ± 0.03; in experiment [10] (setting [16]) it was 0.36 ± 0.01; in [10] (setting [17]) it was 0.60 ± 0.03; in experiment [11] (setting [16]) it was 0.56 ± 0.07; in [11] (setting [17]) it was 0.82 ± 0.02. Besides, the results for the n in [13] (setting [16]) and in [13] (setting [17]) were 0.41 ± 0.02 and 0.69 ± 0.05, respectively. For the same molecule, the “ΔCp, high-affinity binding” value in experiment [4] (setting [18]) is −159 cal/mol/°C. Also, the “ΔCp, low-affinity binding” value in [4] (setting [18]) is −898 cal/mol/°C. Besides, the Hill coefficient in experiment [1] is listed as about 1. Further, in experiment [1] (read-out: EC50 determined by the Hill equation), the concentration for a half-maximal effect (EC50) was about 0.1 µM. Besides, the “binding to R632A-HMT protein” value in experiment [12] is “not detected”.
One may read the Kd as the equilibrium constant for the complex coming apart. As to cGMP, the Kd in [3] (setting [19]) is 322 ± 26.7 µM; in experiment [5] (high-affinity event), 0.49 ± 0.11 µM; in [5] (low-affinity event), 7.78 ± 0.31 µM; in [6] (setting [21]) it was 14.7 ± 2.04 µM; in experiment [7] (high-affinity event), 0.21 ± 0.06 µM; in [7] (low-affinity event), 4.78 ± 0.88 µM. The Kd in [8] (setting [19]) worked out at 184 ± 2.69 µM; in experiment [9] (high-affinity event) it was 0.54 ± 0.1 µM; in experiment [9] (low-affinity event) it was 8.04 ± 1.32 µM; in experiment [10] (setting [22]) it was 0.24 ± 0.02 µM; in [10] (setting [23]), 3.23 ± 0.15 µM; in [10] (setting [24]) it was 0.24 µM. Also, the equilibrium dissociation constant (Kd) in [10] (setting [25]) is 3.23 µM; in experiment [10] (setting [26]) it was 3.23 µM; in experiment [10] (setting [27]), 3.23 µM; in [11] (setting [22]), 0.21 ± 0.07 µM; in experiment [11] (setting [23]), 1.76 ± 0.51 µM; in experiment [11] (setting [24]) it was 0.21 µM. For the same molecule, the Kd in experiment [11] (setting [25]) amounted to 1.76 µM; in experiment [11] (setting [26]), 1.76 µM; in experiment [11] (setting [27]), 1.76 µM; in experiment [13] (setting [21]), 16.5 ± 3.2 µM. In addition, the n in experiment [3] (setting [20]) was determined as 2.15E-5 ± 9.20E-6; in experiment [14], 0.67 ± 0.09; in [4] (setting [16]) it was 0.21 ± 0.01; in experiment [4] (setting [17]), 0.27 ± 0.01; in [5] (setting [16]), 0.24 ± 0.05; in experiment [5] (setting [17]) it was 0.44 ± 0.05. For the same molecule, the n in experiment [6] (setting [20]) stood at 0.47 ± 0.09; in experiment [7] (setting [16]) it was 0.20 ± 0.03; in [7] (setting [17]) it was 0.63 ± 0.09; in experiment [8] (setting [20]) it was 0.20 ± 0.03; in experiment [9] (setting [16]), 0.23 ± 0.04; in experiment [9] (setting [17]), 0.87 ± 0.14. For the same molecule, the n came to 0.23 ± 0.01 in experiment [10] (setting [16]); 0.44 ± 0.02 in [10] (setting [17]); 0.18 ± 0.04 in [11] (setting [16]); 0.56 ± 0.08 in experiment [11] (setting [17]); 0.74 ± 0.09 in experiment [13] (setting [20]). Also, the “fold difference between low- and high-affinity binding” value was 3 fold in experiment [4] (found here) and 2.3 fold in experiment [15]. In addition, in [4] (wild-type HCN2 C-terminus), the “increase of the high-affinity Kd compared with cAMP binding” value is “threefold”. In addition, the “increase of the low-affinity Kd compared with cAMP binding” value in experiment [4] (wild-type HCN2 C-terminus) was about 3.4 fold. For the same molecule, the “binding to R632A-HMT protein” value in [12] is recorded as “not detected”.

The record behind these values is paper PMC6785730 (The Journal of General Physiology, 2019).
